# M5 PAM = human M5 muscarinic receptor positive allosteric modulators, primary screen, CHO-K1 cells, Fluo-8 calcium fluorescence; Muscarinic acetylcholine receptor M5 (Homo sapiens), P08912; CHO-K1 hM5, ACh EC20 PAM; 0% = ACh EC20, 100% = ACh EC100; activation, % at 3 µM; 360,000 compounds, 0.3% hits; AID 624038, 2012;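 active = activation above the run cutoff, the mean activation of all test compounds plus 3 SD, cut at about 18% in these data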
#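 System: CHO-K1 hM5 cells. Reagent: acetylcholine, EC20 level. Compound dosing: single dose, 3 µM nominal final test concentration. Timing: Post-acetylcholine fluorescence recording 140 s. Detection: Fluo-8 calcium fluorescence. Read-out: % activation, ACh-normalized. Benchmarks: ACh EC20 and EC100 wells. Repeats: singlicate, one well per test compound.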
# CHRM5 agonist = human M5 muscarinic receptor agonists, primary screen, CHO-K1 cells, Fluo-8 calcium fluorescence | 360,000 compounds, 0.19% hits | Muscarinic acetylcholine receptor M5 (Homo sapiens), P08912 | AID 624037, 2012 | activation, % at 3 µM | CHO-K1 hM5 cells; 0% DMSO wells, 100% maximal acetylcholine response;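 active = activation above the run's mean over test compounds plus 3 SD, cut at about 23% in these data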;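 note: signal is peak over basal fluorescence ratio across the kinetic read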
# M4 PAM = human M4 muscarinic receptor positive allosteric modulators, primary screen, CHO-K1 cells, Fluo-8 calcium fluorescence. CHO-K1 hM4/Gqi5, ACh EC20; 0% = ACh EC20, 100% = maximal ACh. 360,000 compounds, 0.4% hits. activation, % at 3 µM. Muscarinic acetylcholine receptor M4 (Homo sapiens), P08173;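 active = activation above its plate's cutoff, the mean activation of sample wells plus 3 SD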
# Target sequence (P08173 whole entry, looked up): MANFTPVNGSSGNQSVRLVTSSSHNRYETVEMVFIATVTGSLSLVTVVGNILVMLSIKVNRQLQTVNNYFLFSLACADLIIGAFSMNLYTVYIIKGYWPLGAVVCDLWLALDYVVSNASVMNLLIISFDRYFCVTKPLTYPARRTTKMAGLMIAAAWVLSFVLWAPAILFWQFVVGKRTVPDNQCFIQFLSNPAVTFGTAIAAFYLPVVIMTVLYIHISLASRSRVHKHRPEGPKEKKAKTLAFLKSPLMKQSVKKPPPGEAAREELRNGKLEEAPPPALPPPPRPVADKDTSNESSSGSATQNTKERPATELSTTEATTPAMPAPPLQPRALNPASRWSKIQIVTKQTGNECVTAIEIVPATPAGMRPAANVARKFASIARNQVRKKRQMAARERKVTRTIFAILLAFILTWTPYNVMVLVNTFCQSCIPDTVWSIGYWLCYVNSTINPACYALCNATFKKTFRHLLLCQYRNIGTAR
# M5 antag = human M5 muscarinic receptor antagonists, primary screen, CHO cells, Fluo-8 calcium fluorescence | AID 624040, 2012 | 360,000 compounds, 0.59% hits | inhibition, % at 3 µM | CHO-hM5 cells, ACh EC80 | Muscarinic acetylcholine receptor M5 (Homo sapiens), P08912;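 active = inhibition above a per-plate cutoff, the mean of that plate's test compounds plus 3 SD, cut at about 27% in these data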;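 note: 0% = acetylcholine EC80 with DMSO and 100% = DMSO without agonist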
# M4 antag = human M4 muscarinic receptor antagonists, primary screen, CHO cells, Fluo-8 calcium fluorescence. Muscarinic acetylcholine receptor M4 (Homo sapiens), P08173. CHO-hM4 cells, ACh EC80. inhibition, % at 3 µM. 360,000 compounds, 0.73% hits. AID 624125, 2012;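 active = inhibition above its plate's cutoff, the mean inhibition of sample wells plus 3 SD, cut at about 27% in these data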;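 note: 0% = acetylcholine EC80 with DMSO and 100% = DMSO without agonist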
# M4 ag = human M4 muscarinic receptor agonists, primary screen, CHO-K1 cells, Fluo-8 calcium fluorescence; Muscarinic acetylcholine receptor M4 (Homo sapiens), P08173; CHO-K1 hM4/Gqi5; vehicle 0%, full acetylcholine response 100%; activation, % at 3 µM; 360,000 compounds, 0.14% hits; AID 624127, 2012;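 active = activation above the run mean over all test wells plus 3 SD, cut at about 32% in these data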;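 note: peak over basal fluorescence ratio per well then scaled between controls; 0% = DMSO wells and 100% = acetylcholine at EC100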
# The depositor's hits bear a star. Compounds with a hit are over-represented: about 1.9% of the library has one in this group of screens.
SMILES,M5 PAM,CHRM5 agonist,M4 PAM,M5 antag,M4 antag,M4 ag
CCOc1ncccc1C(=O)Nc1cc(S(=O)(=O)N2CCOCC2)ccc1N1CCCC1,-8,-3,-9,16,-1,14
CCCCNC(=O)C1(C)CCN1C(=O)c1ccc2ccccc2n1 (stereo unspecified),1,-1,5,0,1,-1
COC(=O)CCCCC1SCC2NC(=O)NC21 (stereo unspecified),23*,-2,5,-2,-8,1
CCOC(=O)Cc1nn(Cc2ccccc2)c(=O)c2ccccc12,-1,-2,-2,-8,0,1
COc1ccc(C(CNC(=O)c2cccc(NS(=O)(=O)c3ccc(C)c(F)c3)c2)N(C)C)cc1 (stereo unspecified),-7,-7,-9,11,-4,3
COc1cc(/C=C/C(=O)O)ccc1O,-2,4,-1,0,-3,1
CCc1ccc(N=Nc2ccc(O)c3[nH]cnc23)cc1,-27,30*,-13,46*,28*,48*
CCN(CC)c1ccc(/C=C2/SC(=O)N(C(C)C)C2=O)o1,2,2,-4,11,41*,3
COc1ccc(CN(C(=O)CSc2nnc(-c3ccc(F)cc3)o2)c2ccc(F)cc2)cc1,-3,3,6,6,1,2
COC(=O)CCCCC(=O)OC,-5,1,6,6,3,2
CCC1CCCCN1CCCNC(=O)CNC(=O)c1nn(-c2ccc(OC)c(Cl)c2)c(=O)c2ccccc12 (stereo unspecified),-2,-7,-18,10,37*,3
Nc1ccc(-c2c3ccc(=O)cc-3oc3cc(O)ccc23)cc1C(=O)O,-21,203*,-24,30*,63*,548*
CN(C)c1cccc(NC(=O)c2cccc3c(-c4ccc(F)c(F)c4)coc23)c1,-3,0,2,-9,-10,1
CCN(CC)CCNC(=O)c1ccc(NC(=O)c2cccc(S(=O)(=O)N3CCCCCC3)c2)cc1,-43,-11,-15,79*,79*,1
O=C(O)C(Cc1c[nH]c2ccccc12)NS(=O)(=O)c1ccc(F)cc1 (stereo unspecified),0,1,-6,-7,2,1
CC(C)(CO)NS(=O)(=O)c1ccc2c(c1)C(=NO)c1cc(S(=O)(=O)NC(C)(C)CO)ccc1-2,11,0,21*,-8,-3,1
Cc1nc(-c2cc(-c3ccc(Cl)cc3)no2)cs1,4,0,1,2,0,1
Cn1c(=O)[nH]c(=O)c2c1nc(CN1CCN(c3ccccc3F)CC1)n2CCCc1ccccc1,-1,0,22*,-8,-15,0
Brc1ccsc1/C=N/Nc1ccccc1,-9,-1,2,12,-3,2
N#C/C(=C/c1ccncc1)c1nc2ccccc2s1,-15,26*,-12,30*,25,21
CN1CCN(NC(=O)/C=C/c2cccc(Cl)c2)CC1,-1,2,1,0,0,1
COc1cc(C2c3cc4c(cc3CC3COC(=O)N32)OCO4)cc(OC)c1OC (stereo unspecified),1,-3,5,10,-14,0
COc1cc2cc(C(c3nnnn3C3CCCCC3)N(C)C3CCCCC3)c(=O)[nH]c2cc1OC (stereo unspecified),-6,0,-12,-2,30*,-2
Cc1ccc(C)c(S(=O)(=O)/N=C(/Nc2ccccc2)c2ccccc2)c1,-4,-2,-1,11,-5,1
CCn1cc(C(=O)NCc2ccco2)c(=O)c2ccc(C)nc21,13,-1,19*,-10,-22,1
SMILES,M5 PAM,CHRM5 agonist,M4 PAM,M5 antag,M4 antag,M4 ag
Nc1[nH]c(C(=O)c2ccccc2)c(-c2ccc(C(F)(F)F)cc2)c1C(=O)NCc1ccc(Cl)cc1Cl,0,3,6,-6,-8,1
Nc1nc2ccc(Cl)cc2cc1C(=O)NCCc1c[nH]c2ccccc12,-24,9,-14,26,28*,20
Cc1ccn2c(NC(=O)c3ccccc3)c(-c3cccs3)nc2c1,-10,4,-4,2,5,17
O=c1[nH]c(C2CCN(S(=O)(=O)c3ccccc3F)CC2)nc2c1nnn2Cc1ccc2c(c1)OCCO2,13,0,6,-16,-14,1
Cc1oncc1C(=O)N1CCCC(CO)(Cc2ccc(F)cc2F)C1 (stereo unspecified),-7,-4,-2,10,-16,2
CCN(CC)C(=S)SCC(=O)Nc1ncc2c(n1)CCCC2=O,-4,1,6,2,-10,1
CCOC(=O)C1CCCCN1C(=O)CCn1nnnc1CN1CCOCC1 (stereo unspecified),3,0,4,-11,-18,2
CN1CCN(S(=O)(=O)c2ccc(N3CCN(S(=O)(=O)/C=C/c4ccccc4)CC3)nc2)CC1,-16,-12,-14,-6,30*,2
COC(=O)Cn1c(=O)n(CCc2ccccc2)c(=O)c2c3c(sc21)CCCC3,-16,-8,-32,22,30*,-3
Cc1ccc2c(c1)C(=O)C(=O)N2Cc1ccc(Br)cc1,0,31*,2,17,-1,16
CC(OC(=O)c1ccc(F)c(S(=O)(=O)N2CCOCC2)c1)C(=O)NC1CCCC1 (stereo unspecified),-6,-1,4,9,-9,1
CCOC(=O)Nc1ccc2c(c1)N(C(=O)N1CCN(C)CC1)c1ccccc1S2,-18,-7,-22,60*,6,5
O=C(Nc1ccc(F)cc1)C1CCCN1S(=O)(=O)c1ccc(Br)cc1 (stereo unspecified),5,-3,25*,0,-9,3
C#CCOCCOCCOCCNc1nc(N2CCN(C(=O)CCCCCCCCCCNC(=O)[C@H](CCCCN)n3cc(C)nn3)CC2)nc(N2CCN(C(=O)CCCCCCCCCCNC(=O)[C@@H]([C@H](C)O)n3cc(C)nn3)CC2)n1,0,-10,-4,9,2,22
Fc1ccc(-n2c(-c3cc(C4CC4)[nH]n3)n[nH]c2=S)cc1Cl,19*,3,12,-20,-1,1
OCCOc1nnnn1-c1ccccc1,6,1,10,-5,1,1
CCOc1ccc(/C=C(\C#N)C(=O)Nc2cccnc2)cc1,4,-4,1,1,3,1

# Screening data as filed in PubChem BioAssay.
